Measurements from ChEMBL document CHEMBL1147686, “Non-peptide calcitonin gene-related peptide receptor antagonists from a benzodiazepinone lead” (Bioorg Med Chem Lett, 2006).
pIC50, pKi: −log10 of the molar value.

Tests used:
[1] = target: T1, Calcitonin-gene-related peptide receptor, CALCRL/RAMP1 (Homo sapiens, UniProt O60894+Q16602); assay: Displacement of [125I]CGRP from human cloned CLR/RAMP1 receptor expressed in E10 cells; format: cell-based
[2] = target: T1, Calcitonin-gene-related peptide receptor, CALCRL/RAMP1; assay: Antagonist activity at human cloned CLR/RAMP1 receptor expressed in E10 cells measured as inhibition of CGRP-mediated cAMP production; format: functional, cell-based
Summary of the method: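 Whole E10 cells stably expressing cloned human CLR/RAMP1; antagonist tested against CGRP-stimulated cAMP production, IC50 from inhibition of the cAMP response.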

[3] = Oral bioavailability in rat; format: ADME, organism-based; settings: in vivo
[4] = target: Calcitonin-gene-related peptide receptor; CALCRL/RAMP1 (Rattus norvegicus) (UniProt Q63118+Q9JJ74); assay: Displacement of [125I]CGRP from rat CLR/RAMP1 receptor at 100 uM; format: protein-complex assay
[5] = Cmax in rat; format: ADME, organism-based; settings: in vivo
[6] = Half life in iv dosed rat; format: ADME, organism-based; settings: in vivo
Summary of the method: (§1)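 Rats received compound intravenously; plasma half-life and clearance derived from the iv profile.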

[7] = Clearance in iv dosed rat; format: ADME, organism-based; settings: in vivo; summary of the method: as §1
[8] = target: T1, Calcitonin-gene-related peptide receptor, CALCRL/RAMP1; assay: Antagonist activity at human cloned CLR/RAMP1 receptor expressed in E10 cells measured as inhibition of CGRP-mediated cAMP production at 17 uM; format: functional, cell-based
[9] = target: T1, Calcitonin-gene-related peptide receptor, CALCRL/RAMP1; assay: Displacement of [125I]CGRP from human cloned CLR/RAMP1 receptor expressed in SK-N-MC cells at 100 uM; format: cell-based

T1 sequence (O60894 whole entry): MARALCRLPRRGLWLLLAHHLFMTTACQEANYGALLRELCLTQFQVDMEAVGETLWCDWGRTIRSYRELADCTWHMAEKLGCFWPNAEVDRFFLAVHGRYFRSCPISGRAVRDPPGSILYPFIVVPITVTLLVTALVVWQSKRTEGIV
T1 sequence (Q16602 whole entry): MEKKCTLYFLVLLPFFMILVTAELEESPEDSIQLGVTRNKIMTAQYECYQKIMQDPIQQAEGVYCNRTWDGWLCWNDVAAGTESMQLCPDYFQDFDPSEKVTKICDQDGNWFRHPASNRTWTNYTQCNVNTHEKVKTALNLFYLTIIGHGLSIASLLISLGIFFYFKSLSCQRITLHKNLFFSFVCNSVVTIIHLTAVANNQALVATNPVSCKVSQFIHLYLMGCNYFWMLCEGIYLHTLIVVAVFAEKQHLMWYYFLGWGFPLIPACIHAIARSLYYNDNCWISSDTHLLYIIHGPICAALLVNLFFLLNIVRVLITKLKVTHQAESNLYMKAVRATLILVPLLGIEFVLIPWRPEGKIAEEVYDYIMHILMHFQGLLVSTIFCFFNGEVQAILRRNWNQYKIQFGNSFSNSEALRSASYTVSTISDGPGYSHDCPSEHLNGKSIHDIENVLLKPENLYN

CN1C(=O)[C@H](NC(=O)N2CCC(N3Cc4ccccc4NC3=O)CC2)N=C(c2ccccc2)c2ccccc21
pKi [1]: 5.66 | pIC50 [2]: 5.44

O=C(N[C@@H]1N=C(c2ccccc2)c2ccccc2N(CC(F)(F)F)C1=O)N1CCC(n2c(=O)[nH]c3ccccc32)CC1
pKi [1]: 5.63 | pIC50 [2]: 5.80

O=C(N[C@H](Cc1cc(Br)c(O)c(Br)c1)C(=O)N1CCN(c2ccccc2)CC1)N1CCC(n2c(O)nc3ccccc32)CC1
pKi [1]: 7.08 | pIC50 [2]: 7.12

O=C(N[C@@H]1N=C(c2ccccc2)c2ccccc2N(CC(F)(F)F)C1=O)N1CCC(N2Cc3ccccc3NC2=O)CC1
bioavailability [3]: 10% | inhibition [4]: 35% | Cmax [5]: 240 nM | pKi [1]: 7.36 | pIC50 [2]: 7.42 | Kb [2]: 0.077 µM | Kb ([2]; read-out: pA2 (converted)): 0.0794 µM | half-life [6]: 1.7 h | clearance [7]: 20 mL/min/kg

CN1C(=O)[C@H](NC(=O)Nc2ccc3c(c2)CCC2(C3)NC(=O)NC2=O)N=C(c2ccccc2)c2ccccc21 (some centres not stated)
pKi [1]: 5.37 | inhibition [8]: 57%

O=C(N[C@@H]1N=C(c2ccccc2)c2ccccc2N(CC(F)(F)F)C1=O)N1CCC(N2CCc3ccccc3NC2=O)CC1
pKi [1]: 7.21 | pIC50 [2]: 7.37

CN1C(=O)C(NC(=O)N2CCC(n3c(=O)[nH]c4ccccc43)CC2)N=C(c2ccccc2)c2ccccc21 (racemic)
pKi [1]: < 4.89

CC(C)N1C(=O)C(NC(=O)N2CCC(N3Cc4ccccc4NC3=O)CC2)N=C(c2ccccc2)c2ccccc21 (racemic)
pKi [1]: 5.97 | pIC50 [2]: 5.74

CCN1C(=O)[C@H](NC(=O)N2CCC(N3Cc4ccccc4NC3=O)CC2)N=C(c2ccccc2)c2ccccc21
pKi [1]: 6.05 | pIC50 [2]: 6.00

CN1C(=O)[C@@H](NC(=O)N2CCC(N3Cc4ccccc4NC3=O)CC2)N=C(c2ccccc2)c2ccccc21
pKi [1]: 5.08 | pIC50 [2]: 5.35

CC(C)N1C(=O)C(NC(=O)N2CCC(N3Cc4ccccc4N(C)C3=O)CC2)N=C(c2ccccc2)c2ccccc21 (racemic)
inhibition [9]: 33%
